Screens (PubChem BioAssay)
Only some compounds are listed: those with a hit (about 3.4% of all), similar ones and a draw of the others.
TAAR1 ag: agonists of human TAAR1; CHO RD-HGA16 TAAR1, Fluo-8 calcium fluorescence; vehicle wells 0%, saturating PEA agonist 100%; activation, % at 3 µM; hit rate 0.99% among 360,000;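 active means activation above the mean activation of all test compounds in the run plus 3 SD, cut at about 38% in these data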
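Benchmarks: low control DMSO, high control PEA (EC100); System: CHO RD-HGA16 cells carrying human TAAR1 plus Gα16; Detection: Fluo-8 fluorescence, 5 s baseline then 140 s kinetic read; Schedule: 17-24 h plating, Fluo-8 75 min 37 °C, 30 min RT; Read-out basis: % activation from peak over basal fluorescence ratio, DMSO-to-PEA scaled.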
M1 antag: human CHRM1 antagonism. P11229. CHO-K1 hM1, Fluo-8 calcium fluorescence, ACh EC80 antagonist. inhibition, % at 3 µM. hit rate 1.3% among 360,000. AID 588852;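 active means percent inhibition above its own plate's cutoff, namely the mean of that plate's compound wells plus 3 SD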;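 further: peak over basal fluorescence ratio during 140 s after agonist addition; 0% = ACh EC80 plus DMSO and 100% = DMSO alone without agonist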
Target sequence (P11229 whole entry, looked up): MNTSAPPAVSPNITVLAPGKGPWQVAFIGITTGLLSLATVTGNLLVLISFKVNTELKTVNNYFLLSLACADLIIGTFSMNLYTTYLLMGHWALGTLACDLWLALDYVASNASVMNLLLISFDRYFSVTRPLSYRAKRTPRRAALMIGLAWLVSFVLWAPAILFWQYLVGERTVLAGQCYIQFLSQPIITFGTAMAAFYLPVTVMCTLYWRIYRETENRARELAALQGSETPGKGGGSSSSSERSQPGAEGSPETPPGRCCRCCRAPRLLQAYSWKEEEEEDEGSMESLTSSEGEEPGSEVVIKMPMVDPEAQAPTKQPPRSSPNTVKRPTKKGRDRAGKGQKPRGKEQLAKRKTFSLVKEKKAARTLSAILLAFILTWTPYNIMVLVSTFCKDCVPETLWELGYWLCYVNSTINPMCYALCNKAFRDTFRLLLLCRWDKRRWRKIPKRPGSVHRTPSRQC
M1 ag: agonists of human M1 muscarinic receptor. P11229. CHO-K1 hM1, Fluo-8 calcium fluorescence, agonist mode; 0% DMSO, 100% acetylcholine EC100. activation, % at 3 µM. hit rate 0.33% among 360,000. AID 588814;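 active means activation above the run's mean compound activation plus 3 SD, cut at about 16% in these data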;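 further: peak over basal fluorescence ratio within a 140 s kinetic read after compound addition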
TAAR1 antagonist: antagonists of human TAAR1 | Q96RJ0 | CHO RD-HGA16 TAAR1, Fluo-8 calcium fluorescence, antagonist | inhibition, % at 3 µM | hit rate 1.5% among 360,000;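 active means inhibition above a per-plate cutoff, the mean inhibition of test compounds on that plate plus 3 SD, cut at about 49% in these data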;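 further: 0% = DMSO plus EC80 beta-PEA response and 100% = DMSO alone without agonist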
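Test system: RD-HGA16 CHO cells with stable hTAAR1 and Gα16 / Probe or stimulus: EC80 β-phenethylamine stimulus / Times: seeding 17-24 h prior, 75-min 37 °C, 30-min RT dye loading / Detection: Fluo-8 calcium-sensitive fluorescence / Read-out basis: % inhibition scaled between DMSO and EC80 PEA controls / Repeats: singlicate, one well per test compound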
CHRM1 PAM: positive allosteric modulators of human M1 muscarinic receptor; hit rate 0.088% among 360,000; activation, % at 3 µM; CHO-K1 hM1, Fluo-8 calcium fluorescence, ACh EC20; 0% = ACh EC20, 100% = maximal ACh; in the data active means activation above about 19%, passing the limit was not always enough
Active calls of the source: *; nt = not tested or not shown.

SMILES | TAAR1 ag | M1 antag | M1 ag | TAAR1 antagonist | CHRM1 PAM
COCc1cc(N2CCN(C(=O)OC(C)(C)C)C[C@H]2C)ccc1N1CC[C@H](O)C1 | 2 | nt | nt | -19 | nt
COC(=O)c1cc2c(c3c4cc(C)ccc4n(S(=O)(=O)c4ccc(C)cc4)c13)C(=O)N(C)C2 | -2 | nt | nt | -33 | nt
COc1ccc(CNC(C)CCc2ccccc2)cc1 (stereo unspecified) | 1 | -18 | -10 | -6 | 2
CC(C)(C)OC(=O)N(Cc1ccccc1)Cc1ccc(OCc2cccc(NC(=O)C3CC3)c2)cc1 | 2 | -2 | 9 | 53* | 19
Cc1cccc(NC(=S)N2CCN(Cc3ccccc3)CC2)c1C | 3 | 3 | 23* | -11 | -1
O=C(Cc1ccc(Br)cc1)Nc1ccc(S(=O)(=O)N2CCCC2)cc1 | 38* | -1 | 1 | 6 | -3
COCCN1C(=O)CCC1(C)c1nnnn1Cc1ccccc1 (stereo unspecified) | 3 | nt | nt | -12 | nt
O=C(NCc1ccccc1)Nc1nnc([C@@H]2C[C@H](O)[C@@H](CO)O2)s1 | 1 | -14 | -3 | -23 | 7
CC(O)(c1cccc(F)c1)c1nc(-c2csc3ccccc23)cs1 (stereo unspecified) | 2 | -2 | -4 | -7 | 0
O=C(CNC1CCN(Cc2ccccc2)CC1)Nc1ccc(S(=O)(=O)N2CCCCC2)cc1 | 1 | 44* | -7 | -15 | -24
O=C(CC(C(=O)N1CCc2ccccc21)n1ccnc1)N1CCc2ccccc2C1 (stereo unspecified) | 5 | -2 | -5 | -1 | 3
COc1ccc(-c2nn(-c3ccccc3)cc2/C=N/NC(=O)c2ccc(Br)o2)cc1 | 18 | 44* | 4 | 61* | -17
O=C(Nc1ccccc1Cl)N1CCN(c2ccc3nnc(-c4ccc(F)cc4)n3n2)CC1 | 7 | -3 | -13 | 16 | -2
CC(C)n1c(SCC(=O)Nc2nc3c(s2)CCCC3)nc2c1c(=O)n(C)c(=O)n2C | 25 | 17 | 0 | 56* | -8
C=CCC[C@H](Cc1ccc(F)cc1)C(=O)OC[C@@H](Cc1c[nH]c2ccccc12)NC(=O)[C@H](CC=C)CC(=O)N(CCO)Cc1ccccc1 | 14 | 24 | -1 | 65* | -9
C/C(=N\NC(=O)COc1ccccc1-c1ccccc1)c1ccc(O)cc1O | -1 | 4 | -4 | 50* | -1
CC(C)(C)OC(=O)N1CCN(C(c2ccnc3ccccc23)c2nnnn2-c2ccc3c(c2)OCCO3)CC1 (stereo unspecified) | 1 | nt | nt | 10 | nt
COc1ccccc1Cc1c(-c2ccc(C)cc2)nc2ccc(C)cn12 | 1 | nt | nt | -23 | nt
N#C/C(=C/c1ccc(-c2ccc(S(N)(=O)=O)cc2)o1)C(=O)Nc1ccccc1 | 11 | 23 | -3 | 36 | -15
COC(=O)c1cc2c(c3c4cc(F)ccc4n(S(=O)(=O)c4ccccc4)c13)C(=O)N(Cc1ccc(N(C)C)cc1)C2 | 0 | nt | nt | -3 | nt
CN(C)C(=O)c1cn(-c2ccccc2)nc1-c1cccs1 | 9 | -7 | -3 | 5 | 5
CC1(C(=O)NS(=O)(=O)C2CC2)CCN(C(=O)c2cccc(Cl)c2)C1 (stereo unspecified) | 0 | -8 | -2 | 2 | 3
COc1ccc(OC)c(-c2csc(NC(=O)CSc3ccc([N+](=O)[O-])cc3)n2)c1 | 4 | 6 | -8 | 49* | -9
Cc1c(C(=O)NCc2ccc(F)cc2)oc2ccc(S(=O)(=O)N3CCOCC3)cc12 | 20 | -1 | -3 | 48 | -5
O=C(C[C@@H]1CC[C@@H]2[C@H](COC[C@H](O)CN2S(=O)(=O)c2ccccc2)O1)Nc1ccccc1 | 1 | nt | nt | -19 | nt
SMILES | TAAR1 ag | M1 antag | M1 ag | TAAR1 antagonist | CHRM1 PAM
COC(=O)[C@]12C[C@H](CC(=O)NCC3CCCCC3)C(=O)N(Cc3ccccc3)C1=C[C@H](C(C)C)O[C@@H]2C1CC1 | -3 | nt | nt | -47 | nt
NCCC(=O)N1c2ccccc2Sc2ccc(Cl)cc21 | 2 | 91* | -8 | -3 | -30
CCN(c1ccccc1)S(=O)(=O)c1ccc(C(=O)NC2CCN(Cc3ccccc3)CC2)cc1 | nt | 66* | 7 | nt | -30
COc1ccc(C(=O)Nc2ccc(Cl)c(S(=O)(=O)N3CCOCC3)c2)cc1 | 21 | 8 | 6 | 61* | -15
CC(C(O)C12CC3CC(CC(C3)C1)C2)N1CCCCC1 (stereo unspecified) | 5 | 59* | -10 | -20 | -28
N#CC1=C(N)OC2=C(C(=O)CCC2)C1c1cc2c(cc1Cl)OCO2 (stereo unspecified) | 2 | -8 | -7 | -8 | 7
CC1CCCCN1CC(=O)NC(c1ccccc1)c1ccccc1 (stereo unspecified) | 2 | 60* | -16 | 16 | -38
Cc1ccc(NC(=S)N/N=C/c2cccn2Cc2ccccc2F)cc1 | 0 | 1 | -2 | 32 | -3
CCOC(=O)C1(C)CCCN(C(=O)c2cc(C#N)cs2)C1 (stereo unspecified) | 1 | -10 | -4 | -23 | 5
CCC(CC)C(=O)Nc1ccc(Sc2ccc([N+](=O)[O-])cc2)cc1 | 24 | 35* | -7 | 44 | -27
CCc1nc2ccc(C(=O)N(C)CCCN(C)C)cn2c1N(C)CCCc1ccccc1 | 1 | 32* | -10 | -2 | -27
Cc1ccc(C(=O)OCC(=O)NC(=O)c2ccc(C(C)(C)C)cc2)c(O)c1 | 1 | 34* | 1 | -23 | -12
Cc1cccc(CSC2=NCCN2S(=O)(=O)c2ccc(F)cc2)c1 | 2 | 39* | -2 | -14 | -16
O=C(N[C@H]1CC[C@H](CCNS(=O)(=O)c2ccc(Cl)cc2)O[C@@H]1CO)c1cccc(F)c1 | 2 | nt | nt | 7 | nt
O=C(Nc1nc(-c2ccccc2)cs1)C1COc2ccccc2O1 (stereo unspecified) | -3 | 5 | -4 | 9 | -2
CCOC(=O)c1c(C)[nH]c(C)c1S(=O)(=O)NCCc1cccs1 | 41* | 2 | -5 | -10 | 3
Cc1occc1-c1nnc(SCC(=O)Nc2nc(C(C)(C)C)cs2)o1 | 22 | 51* | -1 | 18 | -24
CCc1nc2ccc(C(=O)N(CC)CCN(C)C)cn2c1N(C)CCCc1ccccc1 | 6 | 52* | -8 | -11 | -34
COc1ccc(-n2nc(C(=O)NCC(=O)N3CCOCC3)c3ccccc3c2=O)cc1Cl | 8 | -11 | -3 | 14 | 11
